Assay results as given in ChEMBL document CHEMBL1131013, “Synthesis and evaluation of analogues of the partial agonist 6-(propyloxy)-4-(methoxymethyl)-beta-carboline-3-carboxylic acid ethyl ester (6-PBC) and the full agonist 6-(benzyloxy)-4-(methoxymethyl)-beta-carboline-3-carboxylic acid ethyl ester (Zk 93423) at wild type and recombinant GABAA receptors” (J Med Chem, 1998).

biological target: T1, GABA-A receptor; alpha-5/beta-3/gamma-2 (Homo sapiens, UniProt P18507+P28472+P31644); test: Binding affinity measured using LtK- cell membranes expressing Gamma-aminobutyric acid A receptor alpha-5-beta-3-gamma-2
T1 sequence (P18507 whole entry): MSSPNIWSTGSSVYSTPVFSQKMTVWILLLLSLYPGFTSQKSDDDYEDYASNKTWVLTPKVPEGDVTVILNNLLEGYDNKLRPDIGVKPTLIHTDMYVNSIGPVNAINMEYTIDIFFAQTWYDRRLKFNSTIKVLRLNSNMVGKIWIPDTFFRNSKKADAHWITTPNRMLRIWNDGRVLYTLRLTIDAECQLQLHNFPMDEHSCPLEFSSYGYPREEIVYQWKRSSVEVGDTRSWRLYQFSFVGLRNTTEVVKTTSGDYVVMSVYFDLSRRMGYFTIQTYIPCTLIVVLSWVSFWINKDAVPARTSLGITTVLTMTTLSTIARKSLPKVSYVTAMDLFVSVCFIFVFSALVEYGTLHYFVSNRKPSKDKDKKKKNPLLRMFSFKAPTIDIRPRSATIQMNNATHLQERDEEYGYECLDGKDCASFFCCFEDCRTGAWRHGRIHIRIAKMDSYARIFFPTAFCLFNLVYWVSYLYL
T1 sequence (P28472 whole entry): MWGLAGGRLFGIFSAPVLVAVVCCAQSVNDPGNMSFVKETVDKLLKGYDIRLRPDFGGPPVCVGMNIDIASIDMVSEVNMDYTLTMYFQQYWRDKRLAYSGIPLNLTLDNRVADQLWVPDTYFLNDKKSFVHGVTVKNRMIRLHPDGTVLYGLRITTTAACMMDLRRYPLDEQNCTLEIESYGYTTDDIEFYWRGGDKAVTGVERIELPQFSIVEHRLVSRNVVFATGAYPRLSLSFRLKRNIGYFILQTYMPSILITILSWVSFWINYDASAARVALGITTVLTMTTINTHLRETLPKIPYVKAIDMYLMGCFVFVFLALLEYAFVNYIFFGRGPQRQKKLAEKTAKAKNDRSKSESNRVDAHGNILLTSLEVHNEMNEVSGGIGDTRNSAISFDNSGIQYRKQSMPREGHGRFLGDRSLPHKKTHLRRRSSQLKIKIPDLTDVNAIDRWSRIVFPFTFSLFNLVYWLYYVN
T1 sequence (P31644 whole entry): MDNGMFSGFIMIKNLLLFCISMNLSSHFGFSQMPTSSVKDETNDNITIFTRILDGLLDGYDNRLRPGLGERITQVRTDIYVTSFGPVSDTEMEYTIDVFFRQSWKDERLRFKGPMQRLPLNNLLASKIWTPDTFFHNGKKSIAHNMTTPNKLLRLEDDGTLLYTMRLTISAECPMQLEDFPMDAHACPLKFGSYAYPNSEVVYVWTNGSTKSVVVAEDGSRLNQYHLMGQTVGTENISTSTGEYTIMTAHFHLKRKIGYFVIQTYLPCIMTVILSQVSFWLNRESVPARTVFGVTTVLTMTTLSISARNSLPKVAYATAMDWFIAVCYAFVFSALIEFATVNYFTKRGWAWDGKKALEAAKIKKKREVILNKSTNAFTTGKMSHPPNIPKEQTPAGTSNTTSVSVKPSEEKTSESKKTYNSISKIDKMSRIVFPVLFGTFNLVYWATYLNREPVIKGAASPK

| SMILES | Ki [nM] |
| --- | --- |
| CC(C)CCOc1cc2c3ccccc3nc-2c[nH]1 | > 3000 |
| CCC(C)Oc1cc2c3ccccc3nc-2c[nH]1 (stereo not given) | > 10000 |
| CCCCOc1cc2c(cn1)[nH]c1ccccc12 | 1000 |
| CCOC(=O)c1[nH]cc2nc3ccc(OCc4ccccc4)cc3c-2c1CC | 67.3 |
| CC(C)COc1cc2c(cn1)[nH]c1ccccc12 | 1000 |
| CC(C)(C)OC(=O)c1cc2c3ccccc3nc-2c[nH]1 | 111 |
| c1ccc(COc2cc3c4ccccc4nc-3c[nH]2)cc1 | > 10000 |
| Cc1nnc2ccc(-c3cccc(C(F)(F)F)c3)nn12 [CI-218872] | 561 |
| CCOC(=O)c1ncc2[nH]c3ccccc3c2c1COC | 10.4 |

biological target: T2, GABA-A receptor; alpha-1/beta-3/gamma-2 (Homo sapiens, UniProt P14867+P18507+P28472); test: Binding affinity measured using LtK- cell membranes expressing GABA alpha-1-beta-3-gamma-2 receptor
T2 sequence (P14867 whole entry): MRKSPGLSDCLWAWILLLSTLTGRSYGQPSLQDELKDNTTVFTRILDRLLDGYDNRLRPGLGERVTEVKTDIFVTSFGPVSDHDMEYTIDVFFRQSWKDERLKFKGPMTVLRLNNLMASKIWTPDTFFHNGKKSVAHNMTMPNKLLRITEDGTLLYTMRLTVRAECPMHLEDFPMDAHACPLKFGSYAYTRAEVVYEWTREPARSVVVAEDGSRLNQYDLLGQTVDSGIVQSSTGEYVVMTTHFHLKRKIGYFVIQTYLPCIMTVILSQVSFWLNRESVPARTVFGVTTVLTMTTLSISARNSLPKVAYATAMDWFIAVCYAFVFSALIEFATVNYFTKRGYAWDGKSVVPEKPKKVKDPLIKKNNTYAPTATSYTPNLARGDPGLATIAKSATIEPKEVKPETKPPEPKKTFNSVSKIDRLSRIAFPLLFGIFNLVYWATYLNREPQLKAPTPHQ
T2 sequence (P18507 whole entry): T1 sequence (P18507 whole entry)
T2 sequence (P28472 whole entry): T1 sequence (P28472 whole entry)

| SMILES | Ki [nM] |
| --- | --- |
| CC(C)CCOc1cc2c3ccccc3nc-2c[nH]1 | 350 |
| CCC(C)Oc1cc2c3ccccc3nc-2c[nH]1 (stereo not given) | 245 |
| CCCCOc1cc2c(cn1)[nH]c1ccccc12 | 36.9 |
| CCOC(=O)c1[nH]cc2nc3ccc(OCc4ccccc4)cc3c-2c1CC | 20.8 |
| CC(C)COc1cc2c(cn1)[nH]c1ccccc12 | 24.9 |
| CC(C)(C)OC(=O)c1cc2c3ccccc3nc-2c[nH]1 | 0.72 |
| c1ccc(COc2cc3c4ccccc4nc-3c[nH]2)cc1 | 830 |
| Cc1nnc2ccc(-c3cccc(C(F)(F)F)c3)nn12 [CI-218872] | 57 |
| CCOC(=O)c1ncc2[nH]c3ccccc3c2c1COC | 0.6 |

biological target: GABA-A receptor; alpha-6/beta-3/gamma-2 (Homo sapiens, UniProt P18507+P28472+Q16445); test: Binding affinity measured using LtK- cell membranes expressing Gamma-aminobutyric acid A receptor alpha-6-beta-3-gamma-2
In short: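 Ltk- cells expressing human α6β3γ2, scraped into PBS and resuspended in 10 mM KH2PO4/100 mM KCl pH 7.4. 1 h at 4 °C to equilibrium, filtration, scintillation counting.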

Chain of GABA-A receptor; alpha-6/beta-3/gamma-2 (Q16445 whole entry, one chain of several): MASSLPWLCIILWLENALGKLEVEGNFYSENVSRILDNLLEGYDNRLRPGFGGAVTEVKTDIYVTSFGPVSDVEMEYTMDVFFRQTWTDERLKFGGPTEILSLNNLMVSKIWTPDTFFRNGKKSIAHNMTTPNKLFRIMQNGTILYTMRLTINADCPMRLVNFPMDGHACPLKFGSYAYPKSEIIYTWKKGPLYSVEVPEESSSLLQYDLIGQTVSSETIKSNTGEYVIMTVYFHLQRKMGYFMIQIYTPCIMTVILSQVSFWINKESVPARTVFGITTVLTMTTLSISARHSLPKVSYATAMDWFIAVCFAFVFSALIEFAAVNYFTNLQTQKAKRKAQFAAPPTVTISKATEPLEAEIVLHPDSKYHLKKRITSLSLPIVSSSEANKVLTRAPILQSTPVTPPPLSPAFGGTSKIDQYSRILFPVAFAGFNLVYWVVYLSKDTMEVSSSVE

| SMILES | Ki [nM] |
| --- | --- |
| CC(C)CCOc1cc2c3ccccc3nc-2c[nH]1 | > 10000 |
| CCC(C)Oc1cc2c3ccccc3nc-2c[nH]1 (stereo not given) | > 10000 |
| CCCCOc1cc2c(cn1)[nH]c1ccccc12 | > 1000 |
| CCOC(=O)c1[nH]cc2nc3ccc(OCc4ccccc4)cc3c-2c1CC | > 10000 |
| CC(C)COc1cc2c(cn1)[nH]c1ccccc12 | > 10000 |
| CC(C)(C)OC(=O)c1cc2c3ccccc3nc-2c[nH]1 | > 5000 |
| c1ccc(COc2cc3c4ccccc4nc-3c[nH]2)cc1 | > 10000 |
| Cc1nnc2ccc(-c3cccc(C(F)(F)F)c3)nn12 [CI-218872] | > 10000 |
| CCOC(=O)c1ncc2[nH]c3ccccc3c2c1COC | 1150 |

biological target: T3, GABA-A receptor; alpha-2/beta-3/gamma-2 (Homo sapiens, UniProt P18507+P28472+P47869); test: Binding affinity measured using LtK- cell membranes expressing GABA alpha-2-beta-3-gamma-2 receptor
T3 sequence (P18507 whole entry): T1 sequence (P18507 whole entry)
T3 sequence (P28472 whole entry): T1 sequence (P28472 whole entry)
T3 sequence (P47869 whole entry): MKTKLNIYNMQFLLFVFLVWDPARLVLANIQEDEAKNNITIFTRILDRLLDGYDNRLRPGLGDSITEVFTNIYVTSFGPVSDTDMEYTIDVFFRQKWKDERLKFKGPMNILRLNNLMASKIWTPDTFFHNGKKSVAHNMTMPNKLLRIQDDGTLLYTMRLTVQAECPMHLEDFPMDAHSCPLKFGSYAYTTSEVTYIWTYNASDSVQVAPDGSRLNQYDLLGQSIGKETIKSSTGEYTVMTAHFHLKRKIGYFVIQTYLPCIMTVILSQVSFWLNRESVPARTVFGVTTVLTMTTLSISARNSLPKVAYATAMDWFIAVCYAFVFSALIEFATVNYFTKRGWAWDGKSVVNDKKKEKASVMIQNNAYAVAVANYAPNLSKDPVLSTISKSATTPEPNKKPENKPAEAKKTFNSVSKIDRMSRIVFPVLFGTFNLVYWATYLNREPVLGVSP

| SMILES | Ki [nM] |
| --- | --- |
| CC(C)CCOc1cc2c3ccccc3nc-2c[nH]1 | > 3000 |
| CCC(C)Oc1cc2c3ccccc3nc-2c[nH]1 (stereo not given) | 818 |
| CCCCOc1cc2c(cn1)[nH]c1ccccc12 | 194 |
| CCOC(=O)c1[nH]cc2nc3ccc(OCc4ccccc4)cc3c-2c1CC | 78.3 |
| CC(C)COc1cc2c(cn1)[nH]c1ccccc12 | 124 |
| CC(C)(C)OC(=O)c1cc2c3ccccc3nc-2c[nH]1 | 15 |
| c1ccc(COc2cc3c4ccccc4nc-3c[nH]2)cc1 | > 3000 |
| Cc1nnc2ccc(-c3cccc(C(F)(F)F)c3)nn12 [CI-218872] | 1960 |
| CCOC(=O)c1ncc2[nH]c3ccccc3c2c1COC | 2.8 |

biological target: T4, GABA-A receptor; alpha-3/beta-3/gamma-2 (Homo sapiens, UniProt P18507+P28472+P34903); test: Binding affinity measured using LtK- cell membranes expressing GABA alpha-3-beta-3-gamma-2 receptor
T4 sequence (P18507 whole entry): T1 sequence (P18507 whole entry)
T4 sequence (P28472 whole entry): T1 sequence (P28472 whole entry)
T4 sequence (P34903 whole entry): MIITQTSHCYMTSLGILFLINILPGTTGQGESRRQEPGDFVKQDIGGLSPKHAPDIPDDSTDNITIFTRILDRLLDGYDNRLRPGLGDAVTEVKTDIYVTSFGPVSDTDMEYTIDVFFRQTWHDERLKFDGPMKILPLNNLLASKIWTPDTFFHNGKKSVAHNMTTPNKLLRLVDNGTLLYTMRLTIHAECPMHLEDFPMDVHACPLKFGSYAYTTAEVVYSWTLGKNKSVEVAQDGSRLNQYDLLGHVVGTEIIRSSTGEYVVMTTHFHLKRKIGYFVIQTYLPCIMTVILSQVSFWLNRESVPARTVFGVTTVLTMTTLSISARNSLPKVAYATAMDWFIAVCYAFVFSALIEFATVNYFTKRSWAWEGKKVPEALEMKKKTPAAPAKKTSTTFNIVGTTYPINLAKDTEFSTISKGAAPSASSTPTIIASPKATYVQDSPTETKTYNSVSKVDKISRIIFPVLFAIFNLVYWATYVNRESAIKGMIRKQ

| SMILES | Ki [nM] |
| --- | --- |
| CC(C)CCOc1cc2c3ccccc3nc-2c[nH]1 | > 3000 |
| CCC(C)Oc1cc2c3ccccc3nc-2c[nH]1 (stereo not given) | 869 |
| CCCCOc1cc2c(cn1)[nH]c1ccccc12 | 245 |
| CCOC(=O)c1[nH]cc2nc3ccc(OCc4ccccc4)cc3c-2c1CC | 58.7 |
| CC(C)COc1cc2c(cn1)[nH]c1ccccc12 | 139 |
| CC(C)(C)OC(=O)c1cc2c3ccccc3nc-2c[nH]1 | 18.9 |
| c1ccc(COc2cc3c4ccccc4nc-3c[nH]2)cc1 | > 3000 |
| Cc1nnc2ccc(-c3cccc(C(F)(F)F)c3)nn12 [CI-218872] | 1160 |
| CCOC(=O)c1ncc2[nH]c3ccccc3c2c1COC | 4.8 |
